# Rtt109 Vps75 = blocks Candida albicans Rtt109/Vps75 acetyltransferase activity. AID 540336. inhibition, % at 34.9 µM. 330,000 tested, 0.16% active. purified Rtt109/Vps75, ThioGlo CoA-SH fluorescence, 4 h;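 active = inhibition of at least 50% in every replicate; inconclusive = best replicate reaches 50% inhibition but some replicates fall short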
# Target sequence (Q5AAJ8 whole entry, looked up): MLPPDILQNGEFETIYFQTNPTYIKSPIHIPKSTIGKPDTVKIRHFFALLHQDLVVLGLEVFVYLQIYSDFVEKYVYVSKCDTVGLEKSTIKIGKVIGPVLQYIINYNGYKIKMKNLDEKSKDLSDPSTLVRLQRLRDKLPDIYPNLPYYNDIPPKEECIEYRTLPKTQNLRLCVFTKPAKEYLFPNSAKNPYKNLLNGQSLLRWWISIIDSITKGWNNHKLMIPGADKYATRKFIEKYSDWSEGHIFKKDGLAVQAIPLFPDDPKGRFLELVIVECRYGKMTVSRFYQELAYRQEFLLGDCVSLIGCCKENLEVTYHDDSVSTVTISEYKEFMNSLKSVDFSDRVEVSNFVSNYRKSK
# ALR H2O2 inh = blocks human ALR sulfhydryl oxidase activity. 290,000 tested, 3.8% active. purified ALR, DTT oxidation, H2O2 HRP-luminol luminescence. inhibition, % (concentration not given with the values);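 active = mean replicate inhibition above about 79%, with every replicate also reaching it, limit read from the data; inconclusive = only one of the two criteria met; inactive = mean below limit and not every replicate reaching it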
# CAL PDZ FP-1 = human CAL PDZ-peptide interaction inhibition. Q9HD26. purified CAL PDZ, TMR-peptide fluorescence polarization, 1 h. inhibition, % at 20 µM. 330,000 tested, 0.02% active. AID 504414;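 active = highest replicate inhibition of at least 40%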;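 note: plate controls were DMSO neutral control wells for no effect and unlabeled competitor peptide control wells for full effect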
#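 Test system: purified CerCALP PDZ construct; Compound dosing: one concentration, 20 µM compound; Also added: TMR-labelled reporter peptide T*-PRC34 bound in PDZ groove; Read-out: inhibition from polarization loss; Controls: unlabelled peptide and DMSO controls; Signal: FP readout, S and P plane fluorescence; Incubation: 1 h at RT.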
# CAL PDZ FP-2 = inhibitors of human CAL PDZ peptide binding; Q9HD26; purified CAL PDZ, TMR-peptide fluorescence polarization, 1 h; inhibition, % at 24.9 µM; 300,000 tested, 0.92% active;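 active = mean inhibition of at least 30% with at least half of replicates also reaching 30%; inconclusive = no clear call, values can overlap the other calls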;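 note: 0% = DMSO neutral control and 100% = excess unlabeled competitor peptide PRC23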
# DYRK1A inh = inhibitors of rat Dyrk1A kinase; ADP-Glo luminescence, NFATc1 peptide; inhibition, % at 12.5 µM; Q63470; 310,000 tested, 0.43% active; in the data active = inhibition above about 50%;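 note: plate controls were vehicle with enzyme for no effect and no enzyme for full effect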
# * marks the source's active call; other numbers are inactive results; ? = inconclusive; nt = not tested or not shown. Hits are enriched below; roughly 4.3% of the tested compounds scored in any of these assays.
SMILES,Rtt109 Vps75,ALR H2O2 inh,CAL PDZ FP-1,CAL PDZ FP-2,DYRK1A inh
CCN(CC)CCCn1c2c(c(SCC(=O)Nc3cc(OC)cc(OC)c3)nc1=O)CCC2,4.9,-361.5,-2.3,1.6,-0.1
O=c1/c(=C/c2ccc(O)cc2)sc2n1CCCN=2,22.5,98.5*,-0.6,-3.3,21.3
COC(=O)c1ccc(NC(=S)NC2CC3CCC2C3)cc1 (centres undefined),-2.5,2.7,-1.5,-3.7,0.4
OC(CNCC1CCCO1)Cn1c2ccccc2c2ccccc21 (centres undefined),3.5,-10.9,-0.7,-48.7,0.1
Cc1csc(NC(=O)CSc2ncnc3c2cnn3-c2ccccc2Cl)n1,6.2,99.1*,-1.8,-4.9,2.0
Cn1ccnc1SCC(=O)Nc1ccc2c(c1)OCO2,-2.8,90.4*,0.1,nt,2.1
CCOc1ccccc1NC(=O)CNS(=O)(=O)c1ccc2nc(C)sc2c1,0.1,8.1,0.1,nt,-5.5
NC(=O)CSc1cn(CCNC(=O)c2cccs2)c2ccccc12,-0.6,97.7*,-1.0,nt,-2.1
OC1CC2CCC(C1)N2CCCN1c2ccccc2Sc2ccc(Cl)cc21 (centres undefined),22.4,nt,0.0,nt,-3.2
CCOCCc1nnc(NC(=O)CS(=O)(=O)c2ccc(C)cc2)s1,2.9,-9.4,0.0,92.9*,1.2
O=C(Cc1cccc2ccccc12)Nc1ccc(O)cc1C(=O)O,0.6,96.9*,nt,-4.3,-1.9
C/C(=N\NC(=O)c1ccccc1Br)c1ccc(N2CCOCC2)cc1,6.3,12.7,-0.1,-1.5,-0.3
O=C1CCCc2nc(N3CCN(C(=O)c4ccco4)CC3)ncc21,0.1,-13.5,-1.2,-1.2,-7.1
COc1ccc(N(CC(=O)Nc2ccccc2C(F)(F)F)C2=NC3CS(=O)(=O)CC3S2)cc1 (centres undefined),-80.1,97.2*,-0.2,-5.0,0.3
CCOC(=O)C1CCN(C2=NC(=O)/C(=C/c3ccccc3OC)S2)CC1,4.0,-4.1,-1.7,-0.9,9.2
COc1cc(/C=C/c2sc3ccccc3[n+]2CCCS(=O)(=O)[O-])ccc1O,19.7,98.7*,-7.2,-7.0,23.6
CCOC(=O)c1c(-c2ccccc2)oc2ccc(O)cc12,-3.6,-2.3,0.1,0.4,10.6
Cc1nc2ccccc2c(=O)n1NC(=O)COc1ccccc1,-2.6,-5.4,0.2,9.0,nt
CC1=C(C)/C(=N\OS(=O)(=O)c2ccc(C)cc2)C=CC1=O,108.6*,nt,-1.8,-0.4,-0.3
O=C(O)Cn1c(=O)c2c3c(sc2n(Cc2ccc(Cl)cc2Cl)c1=O)CCCC3,nt,76.5*,-5.5,-6.8,-1.6
COc1cc([N+](=O)[O-])cc(CN2CCCCC2)c1O,24.4,98.0*,-2.7,-2.0,9.0
O=C(N/N=C/c1coc2ccc(Cl)cc2c1=O)c1ccncc1,4.9,-3.8,-1.1,-7.2,16.6
Cc1ccc(C)c(S(=O)(=O)N2CCCOC2CNC(=O)C(=O)NCCc2ccco2)c1 (centres undefined),2.0,-5.6,1.0,68.8*,4.8
O=C1C2C3c4ccccc4C(c4ccccc43)C2C(=O)N1Cc1ccco1 (centres undefined),2.1,nt,0.2,-5.6,7.0
Nc1ccc(NC(=O)Nc2ccc(N)cc2)cc1,-2.2,99.2*,1.1,-0.8,3.2
SMILES,Rtt109 Vps75,ALR H2O2 inh,CAL PDZ FP-1,CAL PDZ FP-2,DYRK1A inh
O=C(CCc1c[nH]c2ccccc12)NCCc1ccc(O)cc1,-1.4,85.4*,1.7,-4.2,6.1
CCCCCCCC(=O)N1c2ccccc2NC(=O)C1CC(=O)Nc1ccc(C(=O)O)cc1 (centres undefined),-1.0,-2.9,-0.8,4.6,-2.2
CN1CCN(S(=O)(=O)c2cccc(C(=O)N(Cc3ccccc3)c3ccccc3)c2)CC1,55.5*,nt,-1.2,-3.1,-0.5
O=C(O)c1cccc2c1-c1ccccc1/C2=N\Nc1ccccc1,nt,99.1*,0.8,19.2,7.2
CCN(CCCNC(=O)CN(C)S(=O)(=O)c1cccc2nsnc12)c1cccc(C)c1,-6.9,98.7*,-2.7,0.5,-5.7
CCOc1ccc(S(=O)(=O)NCC(=O)NC2CCCCC2)cc1,-7.4,91.1*,0.4,nt,6.2
CC(C)Cc1nnc(NC(=O)CCC(=O)N2CCN(c3ccc(F)cc3)CC2)s1,6.1,2.5,-0.8,40.9*,5.5
CCN(CC)CCn1c2c(c(SCC(=O)Nc3ccc(F)c(F)c3)nc1=O)CCC2,7.6,91.7*,-0.7,nt,nt
O=c1[nH]cnc2c1ccn2C1OC(CO)C(O)C1O (centres undefined),-2.4,nt,0.7,0.1,0.8

# Source: PubChem
